# Test results published in paper PMC2190579 (The Journal of Cell Biology, 2001).
# B1: vitronectin: human vitronectin purchased from Calbiochem, coated on latex beads (protein, UniProt P04004 20-478, looked up)
# Vitronectin: DQESCKGRCTEGFNVDKKCQCDELCSYYQSCCTDYTAECKPQVTRGDVFTMPEDEYTVYDDGEEKNNATVHEQVGGPSLTSDLQAQSKGNPEQTPVLKPEEEAPAPEVGASKPEGIDSRPETLHPGRPQPPAEEELCSGKPFDAFTDLKNGSLFAFRGQYCYELDEKAVRPGYPKLIRDVWGIEGPIDAAFTRINCQGKTYLFKGSQYWRFEDGVLDPDYPRNISDGFDGIPDNVDAALALPAHSYSGRERVYFFKGKQYWEYQFQHQPSQEECEGSSLSAVFEHFAMMQRDSWEDIFELLFWGRTSAGTRQPQFISRDWHGVPGQVDAAMAGRIYISGMAPRPSLAKKQRFRHRNRKGYRSQRGHSRGRNQNSRRPSRATWLSLFSSEESNLGANNYDDYRMDWLVPATCEPIQSVFFFSGDKYYRVNLRTRRVDTVDPPYPRSIAQYWLGCPAPGHL
# modifications: coated on latex beads
# Legend:
# [1] = target: P2Y1R (wild-type) (Meleagris gallopavo, UniProt P49652); test: Calcium mobilization; format: cell-based, turkey; settings: read-out: EC50 (for Ca^2+ mobilization); 1321N1 cells; mean ± SEM (n = 3)
# Sequence of P2Y1R (wild-type) (P49652 whole entry): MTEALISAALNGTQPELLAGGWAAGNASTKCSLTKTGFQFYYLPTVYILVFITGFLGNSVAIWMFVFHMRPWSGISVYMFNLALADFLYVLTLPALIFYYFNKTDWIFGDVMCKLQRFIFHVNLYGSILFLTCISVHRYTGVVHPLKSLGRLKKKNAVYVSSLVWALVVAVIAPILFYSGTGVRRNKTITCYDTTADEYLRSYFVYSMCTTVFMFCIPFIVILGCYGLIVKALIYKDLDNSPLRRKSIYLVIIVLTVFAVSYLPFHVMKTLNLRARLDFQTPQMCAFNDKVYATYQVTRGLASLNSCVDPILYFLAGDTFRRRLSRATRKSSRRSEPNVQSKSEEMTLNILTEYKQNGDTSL
# [2] = target: P2Y1R (D^116 ↦ E) (Meleagris gallopavo, UniProt P49652, D105E); test: Calcium mobilization; format: cell-based, turkey; settings: read-out: EC50 (for Ca^2+ mobilization); 1321N1 cells; mean ± SEM (n = 3)
# Sequence of P2Y1R (D^116 ↦ E) (P49652 whole entry D105E): as the sequence (P49652 whole entry) above, with D105E counted along it
# [3] = target: P2Y1R (D^121 ↦ E) (Meleagris gallopavo, UniProt P49652, D110E); test: Calcium mobilization; format: cell-based, turkey; settings: read-out: EC50 (for Ca^2+ mobilization); 1321N1 cells; mean ± SEM (n = 3)
# Sequence of P2Y1R (D^121 ↦ E) (P49652 whole entry D110E): as the sequence (P49652 whole entry) above, with D110E counted along it
# [4] = target: P2Y1R (F^119 ↦ R) (Meleagris gallopavo, UniProt P49652, F108R); test: Calcium mobilization; format: cell-based, turkey; settings: read-out: EC50 (for Ca^2+ mobilization); 1321N1 cells; mean ± SEM (n = 3)
# Sequence of P2Y1R (F^119 ↦ R) (P49652 whole entry F108R): as the sequence (P49652 whole entry) above, with F108R counted along it
# [5] = system: P2Y2R (wild-type); test: Calcium mobilization; format: cell-based, human
# [6] = target: P2Y2R (D^97 ↦ E), RGE mutant (Homo sapiens, UniProt P41231, D97E); test: Calcium mobilization; format: cell-based; settings: 1321N1 cells
# Sequence of P2Y2R (D^97 ↦ E), RGE mutant (P41231 whole entry D97E): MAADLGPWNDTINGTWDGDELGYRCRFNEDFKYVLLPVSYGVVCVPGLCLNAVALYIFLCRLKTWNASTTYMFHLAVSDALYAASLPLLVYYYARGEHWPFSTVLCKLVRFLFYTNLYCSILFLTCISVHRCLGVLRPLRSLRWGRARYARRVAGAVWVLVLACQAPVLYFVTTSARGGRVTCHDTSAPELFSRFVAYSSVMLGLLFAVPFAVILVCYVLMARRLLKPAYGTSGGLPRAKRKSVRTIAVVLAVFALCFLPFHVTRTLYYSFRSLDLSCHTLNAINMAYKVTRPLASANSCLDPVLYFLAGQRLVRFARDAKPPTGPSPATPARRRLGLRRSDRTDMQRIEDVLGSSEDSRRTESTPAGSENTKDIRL
# [7] = system: wild-type P2Y2R; test: FAK phosphorylation in 1321N1 transfectants; format: cell-based, human
# [8] = system: RGE mutant P2Y2R; test: FAK phosphorylation in 1321N1 transfectants; format: cell-based, human; settings: 1 mM UTP after 30 min preincubation with 10 μM BAPTA-AM
# Outline: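 Serum-starved (24 h, 37°C) 1321N1 cells stably expressing HA-tagged P2Y2R constructs were preincubated 30 min with buffer or 10 μM BAPTA-AM, then stimulated with 1 mM UTP. Cells were lysed in RIPA buffer and FAK was immunoprecipitated. Tyrosine phosphorylation was detected by anti-phosphotyrosine immunoblot after 7.5% SDS-PAGE, with chemiluminescence read-out. Three to six experiments.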
# [9] = system: wild-type P2Y2R; test: ERK1/2 phosphorylation in 1321N1 transfectants; format: cell-based, human
# Outline: (§1)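 1321N1 astrocytoma cells stably expressing HA-tagged P2Y2R (retroviral pLXSN, G418-selected) were grown to 80% confluence and serum-starved 24 h at 37°C. They were preincubated 30 min with buffer or 10 μM BAPTA-AM, then given 100 μM UTP. Lysates were run on 7.5% SDS-PAGE and immunoblotted for phospho-p42/p44 ERK1/2. Chemiluminescence was quantitated and normalised by reprobing for total ERK1/2.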
# [10] = system: RGE mutant P2Y2R; test: ERK1/2 phosphorylation in 1321N1 transfectants; format: cell-based, human; settings: 100 μM UTP after 30 min preincubation with 10 μM BAPTA-AM
# Outline: as §1
# [11] = system: K562 cells; test: Fluorescence-activated cell sorting of integrin surface expression; format: cell-based, human; settings: overnight treatment with 100 nM PDBu
# [12] = system: wild-type P2Y2R; test: IP assay; format: cell-based, human; settings: overnight treatment with peptide; not shown
# Outline: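 Wild-type P2Y2R 1321N1 transfectants were labelled 24 h with 2 μCi [3H]inositol (20 Ci/mmol) in serum-free, inositol-free DME. Cells were washed and held 30 min at 37°C in 30 mM LiCl buffer, then stimulated 10 min with UTP. Extraction used ice-cold 10% perchloric acid with neutralisation. Inositol phosphates were separated on Dowex columns and counted by liquid scintillation.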
# [13] = system: K562 erythroleukemia cells; test: Ligand-coated bead-binding assay; format: cell-based, human; settings: number of beads bound per 100 cells; 1 h at 37°C; mean ± SEM
# [14] = target: αVβ3 integrin (human (endogenous in K562)) (UniProt P06756); test: ligand-coated bead binding to cells
# Sequence of αVβ3 integrin (human (endogenous in K562)) (P06756 31-1048, chain 1 of 2): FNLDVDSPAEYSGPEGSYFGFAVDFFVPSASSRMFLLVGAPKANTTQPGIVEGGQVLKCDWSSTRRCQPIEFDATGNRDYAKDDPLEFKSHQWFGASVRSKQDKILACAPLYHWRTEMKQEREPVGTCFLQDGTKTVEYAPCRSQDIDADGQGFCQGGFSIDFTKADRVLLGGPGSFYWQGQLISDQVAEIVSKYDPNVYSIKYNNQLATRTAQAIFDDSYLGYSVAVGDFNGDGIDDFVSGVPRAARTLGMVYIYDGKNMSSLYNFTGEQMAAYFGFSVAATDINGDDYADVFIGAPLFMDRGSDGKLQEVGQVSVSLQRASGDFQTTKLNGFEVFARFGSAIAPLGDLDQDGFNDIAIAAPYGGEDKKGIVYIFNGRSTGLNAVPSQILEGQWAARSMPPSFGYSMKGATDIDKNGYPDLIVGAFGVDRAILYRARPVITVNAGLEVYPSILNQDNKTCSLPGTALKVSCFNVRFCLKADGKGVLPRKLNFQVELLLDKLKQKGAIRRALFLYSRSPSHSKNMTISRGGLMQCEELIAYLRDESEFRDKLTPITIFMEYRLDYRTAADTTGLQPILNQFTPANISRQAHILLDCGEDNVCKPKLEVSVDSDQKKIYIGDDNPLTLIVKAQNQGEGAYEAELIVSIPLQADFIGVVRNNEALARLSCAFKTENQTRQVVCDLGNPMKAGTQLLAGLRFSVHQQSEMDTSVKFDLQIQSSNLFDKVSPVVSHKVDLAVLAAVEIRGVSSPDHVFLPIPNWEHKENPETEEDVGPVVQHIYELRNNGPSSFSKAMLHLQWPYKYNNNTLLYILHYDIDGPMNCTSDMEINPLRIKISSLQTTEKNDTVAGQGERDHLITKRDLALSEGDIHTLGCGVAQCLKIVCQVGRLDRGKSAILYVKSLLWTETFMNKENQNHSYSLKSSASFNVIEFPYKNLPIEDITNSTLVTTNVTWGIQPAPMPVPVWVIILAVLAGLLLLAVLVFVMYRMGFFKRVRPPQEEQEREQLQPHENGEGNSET
# Sequence of αVβ3 integrin (human (endogenous in K562)) (P05106 27-788, chain 2 of 2, further chain): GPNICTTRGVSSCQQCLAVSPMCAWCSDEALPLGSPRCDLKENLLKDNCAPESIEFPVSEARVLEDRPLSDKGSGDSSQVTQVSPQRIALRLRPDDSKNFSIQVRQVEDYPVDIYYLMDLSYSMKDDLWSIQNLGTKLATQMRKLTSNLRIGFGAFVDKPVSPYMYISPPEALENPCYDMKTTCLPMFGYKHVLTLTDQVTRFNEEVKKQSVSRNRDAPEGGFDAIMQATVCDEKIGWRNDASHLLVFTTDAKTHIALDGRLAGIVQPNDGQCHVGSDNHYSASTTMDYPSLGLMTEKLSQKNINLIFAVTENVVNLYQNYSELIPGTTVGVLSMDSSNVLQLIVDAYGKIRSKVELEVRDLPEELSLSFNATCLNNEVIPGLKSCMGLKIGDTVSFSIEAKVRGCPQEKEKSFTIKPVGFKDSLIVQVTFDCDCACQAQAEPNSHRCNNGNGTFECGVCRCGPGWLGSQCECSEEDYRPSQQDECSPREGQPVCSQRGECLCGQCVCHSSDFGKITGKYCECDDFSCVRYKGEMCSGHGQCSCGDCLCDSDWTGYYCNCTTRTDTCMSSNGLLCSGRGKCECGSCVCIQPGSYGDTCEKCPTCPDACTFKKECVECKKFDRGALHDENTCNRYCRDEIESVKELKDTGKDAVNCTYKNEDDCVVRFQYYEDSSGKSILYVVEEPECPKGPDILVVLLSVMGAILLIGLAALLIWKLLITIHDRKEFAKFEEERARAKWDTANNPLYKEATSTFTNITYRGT
# [15] = target: αVβ5 integrin (human (endogenous in K562)) (UniProt P06756); test: ligand-coated bead binding to cells
# Sequence of αVβ5 integrin (human (endogenous in K562)) (P06756 31-1048, chain 1 of 2): as the sequence (P06756 31-1048, chain 1 of 2) above
# Sequence of αVβ5 integrin (human (endogenous in K562)) (P18084 24-799, chain 2 of 2, further chain): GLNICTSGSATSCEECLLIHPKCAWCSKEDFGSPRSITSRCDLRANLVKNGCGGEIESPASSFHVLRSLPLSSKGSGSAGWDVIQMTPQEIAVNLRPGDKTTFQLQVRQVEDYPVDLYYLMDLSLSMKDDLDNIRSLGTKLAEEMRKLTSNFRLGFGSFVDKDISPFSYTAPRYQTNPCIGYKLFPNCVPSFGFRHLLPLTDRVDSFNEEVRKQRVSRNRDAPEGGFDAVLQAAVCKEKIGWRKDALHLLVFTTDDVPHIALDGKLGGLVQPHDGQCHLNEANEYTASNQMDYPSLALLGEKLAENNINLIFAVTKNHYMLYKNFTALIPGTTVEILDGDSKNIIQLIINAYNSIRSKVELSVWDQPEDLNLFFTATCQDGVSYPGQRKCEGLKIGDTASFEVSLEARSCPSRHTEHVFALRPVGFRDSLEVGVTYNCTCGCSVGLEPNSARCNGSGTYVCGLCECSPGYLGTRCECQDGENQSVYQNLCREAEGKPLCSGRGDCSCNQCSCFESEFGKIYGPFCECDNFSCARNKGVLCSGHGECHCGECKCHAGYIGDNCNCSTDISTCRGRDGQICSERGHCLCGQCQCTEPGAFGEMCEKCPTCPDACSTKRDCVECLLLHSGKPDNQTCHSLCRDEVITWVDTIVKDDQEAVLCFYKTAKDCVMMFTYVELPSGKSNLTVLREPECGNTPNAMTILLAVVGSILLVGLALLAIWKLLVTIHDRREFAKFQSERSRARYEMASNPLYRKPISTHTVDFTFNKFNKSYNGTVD
# [16] = overnight (18 h) with 100 μM peptide, 1 μM UTP 5 min
# [17] = shorter incubation periods than overnight, not shown
# [18] = overnight (18 h) with 100 μM peptide, 10 nM UTP 5 min
molecule,measurement,setting,value
Nc1ncnc2c1ncn2[C@@H]1O[C@H](COP(=O)(O)OP(=O)(O)O)[C@@H](O)[C@H]1O [ADP],EC50,[1],0.06 ± 0.01 µM
same,EC50,[2],0.06 ± 0.01 µM
same,EC50,[3],0.08 ± 0.01 µM
same,EC50,[4],2.02 ± 0.27 µM
Nc1ncnc2c1ncn2[C@@H]1O[C@H](COP(=O)(O)OP(=O)(O)OP(=O)(O)O)[C@@H](O)[C@H]1O [ATP],EC50,"[5]; read-out: EC50 (for Ca^2+ mobilization), 1321N1 cells, mean ± SEM (n = 3)",0.85 ± 0.13 µM
same,EC50,"[6]; read-out: EC50 (for Ca^2+ mobilization), mean ± SEM (n = 3)",785 ± 125 µM
"O=C(O)CN(CC(=O)O)c1ccccc1OCCOc1ccccc1N(CC(=O)O)CC(=O)O [BAPTA, 1,2-bis(2-aminophenoxy)ethane-N,N,N′,N′-tetraacetic acid]",Effect on UTP-induced FAK phosphorylation,[7]; 1 mM UTP after 30 min preincubation with 10 μM BAPTA-AM,inhibited
same,Effect on UTP-induced FAK phosphorylation,[8],inhibited
same,Effect on UTP-induced ERK1/2 phosphorylation,[9]; 100 μM UTP after 30 min preincubation with 10 μM BAPTA-AM,partially inhibited
same,Effect on UTP-induced ERK1/2 phosphorylation,[10],not affected
"CCCC(=O)O[C@@H]1[C@@H](C)[C@@]2(O)[C@@H](C=C(CO)C[C@]3(O)C(=O)C(C)=C[C@@H]23)[C@@H]2C(C)(C)[C@]12OC(=O)CCC [PDBu, phorbol dibutyrate]","Fluorescence intensity or percentage of cells stained by antiintegrin antibodies (α5, αVβ5, β3)",[11],did not increase
RGDS,Effect on P2Y2R-mediated Ca^2+ mobilization,"[5]; overnight treatment with peptide, not shown",not inhibited
same,Effect on P2Y2R-mediated FAK phosphorylation,[7]; [16],inhibited
same,Effect on P2Y2R-mediated FAK phosphorylation,[7]; [17],did not cause inhibition
same,Effect on P2Y2R-mediated ERK1/2 phosphorylation,[9]; [18],inhibited
same,Effect on P2Y2R-mediated ERK1/2 phosphorylation,[9]; [17],did not cause inhibition
same,Effect on P2Y2R-mediated IP formation,[12],not inhibited
RGES,Effect on P2Y2R-mediated FAK phosphorylation,[7]; [16],no effect
same,Effect on P2Y2R-mediated ERK1/2 phosphorylation,[9]; [18],no effect
fibronectin,AI (adhesion index) of ligand-coated beads bound to K562 cells,[13],318 ± 14
human vitronectin (ligand),"adhesion index (AI, beads bound per 100 K562 cells) (beads bound per 100 cells)",[14],300
same,"adhesion index (AI, beads bound per 100 K562 cells) (beads bound per 100 cells)",[15],300
pertussis toxin,Inhibition of Ca^2+ mobilization,"[5]; 200 ng/ml PTX overnight, 1 μM UTP, 1321N1 cells",30%
same,Effect on Ca^2+ mobilization,"[6]; 200 ng/ml PTX overnight, 100 μM UTP",insensitive
B1,AI (adhesion index) of ligand-coated beads bound to K562 cells,[13],300 ± 28
